The text below walks through data of ChEMBL document CHEMBL1154695 (J Med Chem, 2009).

For series [1], the system named is Plasma. Kind of series: Stability in human plasma relative to telaprevir. The class given is ADME, cell-free. The essentials:
(§1)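 Rat, dog or human plasma was preincubated at 37 °C and spiked from DMSO stock to a final 1 or 10 μM (final DMSO 1%), in triplicate with shaking. Control was 0.1 M potassium phosphate pH 7.4. Sampling was at 0–120 min (rat, dog) or 0–180 min (human, buffer). Samples were acidified, extracted with ethyl acetate and run on chiral LC-MS/MS (MRM). Epimerization was scored by initial rate and k_H/k_D.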

For series [2], the system named is Plasma. The series is described as follows: Stability in dog plasma relative to telaprevir. The class given is ADME, cell-free, Canis lupus familiaris. In a few lines:
as §1

The subject of series [3] is Plasma. The series is described as follows: Stability in rat plasma relative to telaprevir. The class given is ADME, cell-free. The essentials:
as §1

The nature of series [4]: Inhibition of HCV NS3/4A protease. Also noted: species or system Hepacivirus hominis.
A further series relates to Hepatitis C virus. The series is described as follows: Antiviral activity against HCV by viral replicon assay. The class given is functional, Hepacivirus hominis. Background: Replicon systems follow genome replication, usually without infectious particles.
Series [5] can be described thus: Stability in potassium phosphate buffer of pH 7. The class given is physicochemical. The essentials:
(§2)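 Start concentration 0.25 mg/mL, followed over time at pH 7 in water, pH 7 phosphate (0.05 M) or pH 9 borate (0.1 M). Aliquots were drawn at intervals and HPLC measured the parent and the P1-(R) epimer VRT-394. k_obs is the sum of the forward and reverse epimerization rate constants; relative rate is taken against pH 7 water.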

The nature of series [6]: Stability in boric acid-potassium chloride buffer of pH 9. The class given is physicochemical. The essentials: as §2
Series [7] is described as follows: Stability in rat plasma assessed as compound epimerization at 10 uM. The class given is ADME, cell-free. The essentials: as §1
Series [8] in a line: Terminal half life in Sprague-Dawley rat at 10 mg/kg, po. Particulars: in vivo, read-out: beta t1/2 (converted). The format is ADME, organism-based. Set-up: dose 10 mg/kg, route oral. In a few lines:
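Male Sprague-Dawley rats with cannulas received 10 mg/kg by gavage at 1 mg/mL (10 mL/kg) in a solid dispersion (HPMC-AS/SLS) taken up in 1% HPMC-AS and 10% vitamin E TPGS. Blood was drawn from 0.25 to 24 h into EDTA; plasma was acidified and assayed by LC/MS/MS. Parameters came from noncompartmental analysis.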

The subject of series [9] is Plasma. The series is described as follows: Stability in human plasma assessed as conversion to VRT-394 at 1 uM after 1 hr.
Series [10] is described as follows: Chemical stability assessed as compound epimerization in potassium phosphate buffer of pH 7. The class given is physicochemical. In a few lines:
as §2

The subject of series [11] is Plasma. Kind of series: Stability in human plasma assessed as conversion to VRT-394 at 10 uM after 1 hr. The format is ADME, cell-free. The following applies: 1 µM, in the assay text read “1 uM” for “10 uM”.

Turning to `[2H][C@@](CCC)(NC(=O)[C@@H]1[C@H]2CCC[C@H]2CN1C(=O)[C@@H](NC(=O)[C@@H](NC(=O)c1cnccn1)C1CCCCC1)C(C)(C)C)C(=O)C(=O)NC1CC1`, the Activity result with Plasma [1] is “Stable”; with Plasma [2], “Stable”; with Plasma [3], “Stable”; in series [5] it was “Stable”; in series [6] it was “Stable”; in the series on Plasma [9], 10%. In [4], affinity was put at a Ki of 20 nM. Moreover, in the series with Hepatitis C virus, the IC99 (as a rule, the concentration needed for an effect of 99%) was determined as 4 µM. For the same compound, in [7], the half-life at 10 µM is greater than 4 h. The half-life in series [8] was 1.5 h.

In the case of `CCC[C@@H](NC(=O)[C@@H]1[C@H]2CCC[C@H]2CN1C(=O)[C@@H](NC(=O)[C@@H](NC(=O)c1cnccn1)C1CCCCC1)C(C)(C)C)C(=O)C(=O)NC1CC1`, in series [4], the Ki (commonly a measure of affinity in units of concentration, obtained from inhibition or displacement) is greater than 1000 nM.

In turn, `CCC[C@H](NC(=O)[C@@H]1[C@H]2CCC[C@H]2CN1C(=O)[C@@H](NC(=O)[C@@H](NC(=O)c1cnccn1)C1CCCCC1)C(C)(C)C)C(=O)C(=O)NC1CC1` showed an IC99 with Hepatitis C virus of 3.3 µM. For the same compound, in series [10], the half-life is 35 h. For the same compound, in the series on Plasma [11], the Activity is on record as 35%.
